Cl transport mod: modulates chloride dependent transport by human KCC2; Q9H2X9; AID 1456; KCC2 cells, thallium flux FluoZin-2 fluorescence; actives 2.2% (n = 190,000); B-score of Tl+ flux slope (higher = more flux/activation; lower = inhibition) at 10 µM;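 active = thallium flux slope and its plate-corrected score both differing from the plate sample mean at a set confidence after two filtering rounds, in either direction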;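 also: slope of fluorescence scaled to starting intensity during 10 to 20 s after thallium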
Target sequence (Q9H2X9 whole entry, looked up): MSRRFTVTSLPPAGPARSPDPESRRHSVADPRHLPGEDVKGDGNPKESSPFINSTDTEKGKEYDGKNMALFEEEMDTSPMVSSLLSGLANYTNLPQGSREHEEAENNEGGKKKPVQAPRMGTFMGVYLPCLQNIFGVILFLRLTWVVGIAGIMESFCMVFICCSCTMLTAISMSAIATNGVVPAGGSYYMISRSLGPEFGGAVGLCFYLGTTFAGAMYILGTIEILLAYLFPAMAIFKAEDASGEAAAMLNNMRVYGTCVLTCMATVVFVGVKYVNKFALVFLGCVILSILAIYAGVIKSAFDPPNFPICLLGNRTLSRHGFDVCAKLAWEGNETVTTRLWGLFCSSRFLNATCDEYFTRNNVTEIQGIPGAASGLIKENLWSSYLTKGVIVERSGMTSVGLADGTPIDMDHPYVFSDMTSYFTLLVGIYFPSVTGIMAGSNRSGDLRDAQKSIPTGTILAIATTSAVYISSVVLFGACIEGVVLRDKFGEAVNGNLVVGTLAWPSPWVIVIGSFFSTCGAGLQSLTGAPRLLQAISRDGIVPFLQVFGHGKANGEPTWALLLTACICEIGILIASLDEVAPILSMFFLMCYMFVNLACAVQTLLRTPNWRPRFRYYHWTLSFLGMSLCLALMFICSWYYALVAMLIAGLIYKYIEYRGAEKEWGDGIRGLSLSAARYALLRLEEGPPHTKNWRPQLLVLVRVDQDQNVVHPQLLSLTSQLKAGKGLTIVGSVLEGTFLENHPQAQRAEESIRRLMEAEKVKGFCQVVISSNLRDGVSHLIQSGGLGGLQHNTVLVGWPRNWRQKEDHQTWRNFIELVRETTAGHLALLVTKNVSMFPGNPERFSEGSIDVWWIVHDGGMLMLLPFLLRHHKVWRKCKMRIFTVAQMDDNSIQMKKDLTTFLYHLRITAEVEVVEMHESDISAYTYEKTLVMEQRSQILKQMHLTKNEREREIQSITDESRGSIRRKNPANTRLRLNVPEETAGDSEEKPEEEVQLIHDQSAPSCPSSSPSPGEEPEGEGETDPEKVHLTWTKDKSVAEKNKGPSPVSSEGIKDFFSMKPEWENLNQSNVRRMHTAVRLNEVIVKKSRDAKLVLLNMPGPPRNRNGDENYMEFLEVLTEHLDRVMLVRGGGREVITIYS
MrgX1 ag: activates human MrgX1 receptor signaling. MrgX1-HEK293 cells, Fluo-4 calcium fluorescence, agonist mode; stronger effect = higher value. B-score at 10 µM. actives 0.44% (n = 310,000). AID 588627;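 active = calcium response B-score plate-corrected fluorescence ratio at least 3 library SD, with starting fluorescence B-score inside 5 SD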
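Test system: HEK293 cells stably expressing human MrgX1 receptor; amount: 15,000 cells per well; doses: compound delivered in addition one of three; times: overnight plating before 1 h dye loading; detection: Fluo-4 NW calcium-flux fluorescence, kinetic read; read-out basis: B-scored fluorescence response ratio; controls: positive and negative controls per plate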
MrgX1 PAM: allosterically activates human MrgX1 receptor signaling | Q96LB2 | MrgX1-HEK293, Fluo-4 calcium flux, FDSS; stronger effect = higher value | B-score at 10 µM | actives 0.63% (n = 310,000) | AID 588675;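 active = plate-corrected calcium response at least 3 library SD above typical, normal starting fluorescence, not activating the receptor alone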;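 also: compound read alongside a low EC10 to EC30 dose of BAM8-22 agonist; peak minus trough fluorescence over baseline measured at the second addition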
RGS4 act: RGS4 potentiation or activation | HEK293 M3R/inducible RGS4, carbachol calcium flux Fluo4; stronger effect = lower value | B-score at 10 µM | actives 0.92% (n = 310,000);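 active = B-score of the integrated calcium signal more than 4 SD below the library mean, with starting fluorescence not abnormally high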;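 also: negative B-score means reduced calcium response which marks RGS4 activation or potentiation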
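Also added: carbachol at ECmax as muscarinic agonist stimulus; Assay system: HEK293 cells with stable M3R and inducible RGS4; Timing: overnight RGS4 induction, 30 min dye load 37 °C, 20 min compound RT; Measured by: Fluo4-AM (2 µM) calcium-flux fluorescence, kinetic read.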
MrgX1 antag: antagonists of human MrgX1 receptor; actives 1.3% (n = 310,000); Q96LB2; MRGX1-HEK293 calcium flux, Fluo-4, BAM8-22 antagonism; stronger effect = lower value; B-score at 10 µM;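 active = calcium-response B-score plate-corrected more than 3 library SD below zero, starting fluorescence within 5 deviations, no agonist response on first addition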;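 also: peak minus trough fluorescence over baseline after final BAM8-22 challenge near maximal dose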
RGS4 block: human RGS4 inhibition; B-score at 10 µM; HEK293 M3R/RGS4 inducible, Fluo-4 calcium flux; stronger effect = higher value; triggered by carbachol at its EC20; actives 0.45% (n = 310,000);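 active = B-score, a plate-corrected calcium signal, over three deviations above library mean, with baseline fluorescence within five deviations of library mean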;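 also: RGS4 expression induced by doxycycline in cells with stable M3 receptor; B-score is computed from the integrated fluorescence ratio over baseline after carbachol; higher B-score means a larger calcium signal and so more RGS4 inhibition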
RGS4 inh valid: validation of RGS4 inhibitors; shares compounds with RGS4 block; HEK293 M3R/RGS4, carbachol calcium Fluo-4 fluorescence; carbachol added at its EC20; 0 = buffer wells, 100 = carbachol control; calcium response, % at 10 µM; actives 65% (n = 1,700);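 active = duplicate-averaged calcium response above the buffer-only control mean plus 5 SD of those controls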;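 also: integrated fluorescence ratio F max minus min over baseline F0; higher response in RGS4-induced cells means RGS4 inhibition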
RGS4 uninduced: counter-screen for RGS4 inhibitors: effect in non-induced cells | shares compounds with RGS4 block | HEK293 M3R non-induced, carbachol calcium Fluo-4; submaximal (EC20) carbachol stimulus; buffer wells 0%, carbachol control wells 100% | activity (percent), % at 10 µM | actives 20% (n = 1,900) | AID 493000; call rule not given here;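 also: RGS4 induction absent so cells express M3R without RGS4; higher means more calcium signal and flags a non-specific hit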
M3R basal Ca ctr: second counter-screen for RGS4 inhibitors: non-induced cells without carbachol. calcium response (agonist-mode artifact), % at 10 µM. HEK293 M3R/RGS4 non-induced, Fluo-4 calcium, no carbachol; normalised: buffer wells 0%, carbachol wells 100%. AID 493001. actives 22% (n = 1,900). shares compounds with RGS4 block;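 active = duplicate-averaged calcium rise in uninduced cells above buffer wells' mean plus 5 SD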
An asterisk follows results filed as active. An excerpt weighted towards active compounds, which were near 4.7% of everything screened.

`Nc1c(C(=O)NCc2ccco2)c2nc3ccccc3nc2n1CCN1CCOCC1` gave Cl transport mod 0.0062, MrgX1 ag inactive, MrgX1 PAM inactive, RGS4 act inactive, MrgX1 antag inactive, RGS4 block 5.3*, RGS4 inh valid 14%*, RGS4 uninduced 42%* and M3R basal Ca ctr 16%*.
CCCCn1c(=O)c(C(=O)NCc2ccccc2OC)c(O)c2ccccc21 was read as MrgX1 ag inactive, MrgX1 PAM inactive, RGS4 act inactive, MrgX1 antag inactive and RGS4 block inactive.
For CC(=O)Nc1cc(C(=O)N2CCC3(CC2)OCCO3)ccc1S(=O)(=O)c1ccc(C)cc1 the results were MrgX1 ag inactive, MrgX1 PAM inactive, RGS4 act inactive, MrgX1 antag inactive and RGS4 block inactive.
Screening Cc1ccc(/C=C2\C(=O)NC(=S)N(c3ccc(F)cc3)C2=O)o1 returned MrgX1 ag inactive, MrgX1 PAM inactive, RGS4 act inactive, MrgX1 antag inactive, RGS4 block inactive, RGS4 uninduced inactive and M3R basal Ca ctr 12%*.
O=C(N/N=C/c1c(O)n(CCc2ccccc2)c(=O)[nH]c1=O)c1ccccc1O was read as Cl transport mod -1.5, MrgX1 ag inactive, MrgX1 PAM inactive, RGS4 act inactive, MrgX1 antag inactive, RGS4 block inactive, RGS4 inh valid inactive, RGS4 uninduced inactive and M3R basal Ca ctr 9.0%*.
COc1ccc(N2C(=O)/C(=C/c3cccs3)C(=O)NC2=S)cc1 was read as Cl transport mod -0.65, MrgX1 ag inactive, MrgX1 PAM inactive, RGS4 act inactive, MrgX1 antag inactive, RGS4 block 8.3*, RGS4 inh valid inactive, RGS4 uninduced inactive and M3R basal Ca ctr inactive.
O=C1NC(=S)N(c2ccc(F)cc2)C(=O)/C1=C/c1ccccc1O was read as MrgX1 ag inactive, MrgX1 PAM inactive, RGS4 act inactive, MrgX1 antag inactive and RGS4 block inactive.
Cc1ccc(/C=C2\C(=O)NC(=S)N(c3ccc(F)cc3)C2=O)s1 was read as Cl transport mod -0.096, MrgX1 ag inactive, MrgX1 PAM inactive, RGS4 act inactive, MrgX1 antag inactive, RGS4 block 15*, RGS4 inh valid 29%*, RGS4 uninduced inactive and M3R basal Ca ctr inactive.
`C[C@H]1CCC/C=C/[C@@H]2C[C@H](O)C[C@H]2[C@H](O)/C=C/C(=O)O1` gave MrgX1 ag inactive, MrgX1 PAM inactive and MrgX1 antag inactive.
Screening CCC(=O)O[C@@H]1[C@@H](OC(C)=O)[C@@]2(O)C(C[C@H](O)C2(C)C)[C@](C)(O)[C@H]2CC[C@@H]3[C@@H](O)[C@]12C[C@@]3(C)O (stereo partly specified) returned Cl transport mod 0.17, MrgX1 ag inactive, MrgX1 PAM inactive, RGS4 act inactive, MrgX1 antag inactive and RGS4 block inactive.
COc1cccc(N2C(=O)/C(=C/c3ccc(C)o3)C(=O)NC2=S)c1 was read as MrgX1 ag inactive, MrgX1 PAM inactive, RGS4 act inactive, MrgX1 antag inactive, RGS4 block 10*, RGS4 inh valid 93%*, RGS4 uninduced 33%* and M3R basal Ca ctr 20%*.
Screening COc1cc(C)c(CNCCc2c[nH]c3ccccc23)cc1C returned MrgX1 ag inactive, MrgX1 PAM inactive, RGS4 act inactive, MrgX1 antag inactive and RGS4 block inactive.
